ChEMBL document CHEMBL1154636, “Exploring the importance of piperazine N-atoms for sigma(2) receptor affinity and activity in a series of analogs of 1-cyclohexyl-4-[3-(5-methoxy-1,2,3,4-tetrahydronaphthalen-1-yl)propyl]piperazine (PB28)” (J Med Chem, 2009)

Assays:
[1] = target: Sigma non-opioid intracellular receptor 1 (Cavia porcellus, UniProt Q60492); experiment: Displacement of [3H](+)-pentazocine ((+)-[2S-(2R,6R,11R)]-1,2,3,4,5,6-hexahydro-6,11-dimethyl- 3-(3-methyl-2-butenyl)-2,6-methano-3-benzazocine- 8-ol) from sigma 1 receptor in Dunkin guinea pig brain membrane by radioreceptor binding assay; type: cell membranes
Chain of Sigma non-opioid intracellular receptor 1 (Cavia porcellus, UniProt Q60492) (Q60492 whole entry): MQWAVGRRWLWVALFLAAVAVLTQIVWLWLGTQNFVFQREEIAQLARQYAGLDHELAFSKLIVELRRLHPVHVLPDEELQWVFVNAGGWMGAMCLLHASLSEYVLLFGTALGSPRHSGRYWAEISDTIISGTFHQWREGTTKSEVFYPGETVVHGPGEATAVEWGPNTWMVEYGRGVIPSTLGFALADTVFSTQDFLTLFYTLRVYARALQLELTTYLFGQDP
Procedure, shortened: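 IC50 came from six to nine concentrations, in two or three experiments with duplicate samples. Compounds were tested as hydrochloride salts, or as methylammonium iodides where applicable.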

[2] = Displacement of [3H]DTG form sigma 2 receptor in Wistar Hannover rat liver membrane by radioreceptor binding assay; type: cell membranes
Procedure, shortened: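 Specific binding was defined with DTG (85-96%). IC50 came from six to nine drug concentrations, in two or three experiments with duplicate samples.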

[3] = target: T1, 3-beta-hydroxysteroid-Delta(8),Delta(7)-isomerase (Cavia porcellus, UniProt Q60490); experiment: Displacement of [3H](+/-)-emopamil from EBP in Dunkin guinea pig liver membrane by radioreceptor binding assay; type: cell membranes
T1 sequence (Q60490 whole entry): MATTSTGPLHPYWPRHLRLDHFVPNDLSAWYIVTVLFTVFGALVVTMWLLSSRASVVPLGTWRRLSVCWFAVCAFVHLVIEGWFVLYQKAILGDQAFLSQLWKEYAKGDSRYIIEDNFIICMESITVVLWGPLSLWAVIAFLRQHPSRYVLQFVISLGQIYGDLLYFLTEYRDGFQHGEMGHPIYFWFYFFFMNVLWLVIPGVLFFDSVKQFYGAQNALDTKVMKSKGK

[4] = Selectivity ratio of Ki for sigma 2 receptor in Wistar Hannover rat liver membrane to Ki for sigma 1 receptor in Dunkin guinea pig brain; type: cell membranes
Procedure, shortened: (§1)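 Ratios were calculated from Ki values. Sigma-1 Ki was measured with (+)-[3H]-pentazocine on guinea-pig brain membranes without cerebellum. […] Each IC50 came from six to nine concentrations, in two or three experiments with duplicates.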

SK-N-SH [5] = experiment: Antiproliferative activity against human SK-N-SH cells after 48 hrs by MTT assay; type: functional, cell-based
Procedure, shortened: (§2)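 Human SK-N-SH neuroblastoma cells were grown in RPMI 1640 with 10% FBS, 2 mM glutamine, penicillin/streptomycin, 1 mM pyruvate and 1% non-essential amino acids at 37 °C under 5% CO2. Cells were plated at 10 000/well and dosed next day at 1–100 μM, with solvent (ethanol, DMSO) controls. After 48 h, 0.5 mg/mL MTT was added for 3 h at 37 °C. Formazan was dissolved in DMSO and read at 570 and 630 nm.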

[6] = Displacement of [3H]DTG form sigma 2 receptor in rat liver membrane; type: cell membranes
Procedure, shortened: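 IC50 taken from six to nine drug concentrations, two or three experiments with duplicate samples, and converted to Ki. Tested as hydrochloride salts, or as methylammonium iodide salts for the quaternized analogs.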

[7] = Selectivity ratio of Ki for sigma 1 receptor in Dunkin guinea pig brain membrane to Ki for sigma 2 receptor in Wistar Hannover rat liver membrane; type: cell membranes; procedure, shortened: as §1
SK-N-SH [8] = experiment: Inhibition of human SK-N-SH cell proliferation at 100 uM after 48 hrs by MTT assay; type: functional; procedure, shortened: as §2
[9] = target: Sigma non-opioid intracellular receptor 1 (Rattus norvegicus, UniProt Q9R0C9); experiment: Displacement of [3H](+/-)-pentazocine from sigma 1 receptor in rat whole brain
Chain of Sigma non-opioid intracellular receptor 1 (Rattus norvegicus, UniProt Q9R0C9) (Q9R0C9 whole entry): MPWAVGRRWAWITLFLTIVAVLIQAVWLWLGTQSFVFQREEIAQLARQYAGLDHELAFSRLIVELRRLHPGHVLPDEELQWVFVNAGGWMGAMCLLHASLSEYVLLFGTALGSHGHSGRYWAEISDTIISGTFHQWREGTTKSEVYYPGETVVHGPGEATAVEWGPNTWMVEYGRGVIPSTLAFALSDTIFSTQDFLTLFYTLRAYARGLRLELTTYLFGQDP

[10] = Binding affinity to sigma 2 receptor in human SK-N-SH cells; type: cell-based
[11] = Displacement of [3H]DTG form sigma receptor in guinea pig brain; set-up: species or system Cavia porcellus

O=C(C1CCCCC1)N1CCN(C2CCCCC2)CC1
Ki [1]: 3.59 nM | Ki [2]: 201 nM | Ki [3]: 230 nM | Ratio Ki [4]: 56

COc1cccc2c1CCCC2CCCC1CCN(C2CCCCC2)CC1 (stereo unspecified)
Ki [1]: 1.1 nM | Ki [2]: 26.6 nM | Ki [3]: 1.46 nM | Ratio Ki [4]: 24 | EC50 (SK-N-SH [5]): 1400 nM

COc1cccc2c1CCCC2CCCN1CCN(C2CCCCC2)CC1 (stereo unspecified)
Ki [6]: 0.68 nM | EC50 (SK-N-SH [5]): 9970 nM

COc1cccc2c1CCCC2CCCN1CC[N+](C)(C2CCCCC2)CC1 (stereo unspecified)
Ki [1]: 338 nM | Ki [2]: 13 nM | Ki [3]: 23 nM | Ratio Ki [7]: 26 | inhibition at 100 µM (SK-N-SH [8]): 22%

C1CCC(CCCN2CCN(C3CCCCC3)CC2)CC1
Ki [1]: 0.25 nM | Ki [3]: 4.7 nM | Ratio Ki [4]: 19 | EC50 (SK-N-SH [5]): 52100 nM

COc1cccc2c1CCCC2CCCNCC(=O)NC1CCCCC1 (stereo unspecified)
Ki [1]: 3910 nM | Ki [2]: 798 nM | Ki [3]: 1230 nM | Ratio Ki [7]: 5

CC(=O)N1CCN(C)CC1
Ki [1]: > 5000 nM | Ki [2]: > 10000 nM | Ki [3]: > 1000 nM

CC(C(O)c1ccc(O)cc1)N1CCC(Cc2ccccc2)CC1 (racemic) [IFENPRODIL]
Ki [3]: 10.2 nM

CCN1CCN(C2CCCCC2)CC1
Ki [1]: 62.4 nM | Ki [2]: 349 nM | Ki [3]: 64.4 nM | Ratio Ki [4]: 5.6

C1CCC(N2CCN(C3CCCCC3)CC2)CC1
Ki [1]: 2.05 nM | Ki [2]: 11.5 nM | Ki [3]: 17 nM | Ratio Ki [4]: 5.6 | inhibition at 100 µM (SK-N-SH [8]): 4%

COc1cccc2c1CCCC2NCCN1CCC(C2CCCCC2)CC1 (stereo unspecified)
Ki [1]: 0.67 nM | Ki [2]: 74.7 nM | Ratio Ki [4]: 111

COc1cccc2c1CCCC2CCCN1CCOCC1 (stereo unspecified)
Ki [1]: 9.1 nM | Ki [2]: 442 nM | Ratio Ki [4]: 49

COc1cccc2c1CCCC2CCCN1CCC(C2CCCCC2)CC1 (stereo unspecified)
Ki [1]: 143 nM | Ki [2]: 18.8 nM | Ki [3]: 7.4 nM | Ratio Ki [7]: 7.6 | EC50 (SK-N-SH [5]): 3640 nM

COc1cccc2c1CCCC2CCCN1CCN(CCCC2CCCc3c(OC)cccc32)CC1 (stereo unspecified)
Ki [1]: > 5000 nM | Ki [2]: 120 nM | Ki [3]: 470 nM | Ratio Ki [7]: > 42

COc1cccc2c1CCCC2CCCCCN1CCC(C2CCCCC2)CC1 (stereo unspecified)
Ki [1]: 236 nM | Ki [2]: 72.3 nM | Ki [3]: 49 nM | Ratio Ki [7]: 3.3

C1CCC(N2CCNCC2)CC1
Ki [1]: > 5000 nM | Ki [2]: > 5000 nM | Ki [3]: > 1000 nM

COc1cccc2c1CCCC2CCC[N+]1(C)CC[N+](C)(C2CCCCC2)CC1 (stereo unspecified)
Ki [1]: > 5000 nM | Ki [2]: 1710 nM | Ki [3]: 150 nM | Ratio Ki [7]: > 3 | inhibition at 100 µM (SK-N-SH [8]): 30%

COc1cccc2c1CCCC2CCC[N+]1(C)CCN(C2CCCCC2)CC1 (stereo unspecified)
Ki [1]: 63.7 nM | Ki [2]: 6.78 nM | Ki [3]: 32 nM | Ratio Ki [7]: 9.4 | inhibition at 100 µM (SK-N-SH [8]): 26%

COc1cccc2c1CCCC2CCCN1CCCCC1 (stereo unspecified)
Ki [1]: 3.38 nM | Ki [2]: 41.2 nM | Ki [3]: 11.1 nM | Ratio Ki [4]: 12 | Ki [9]: 18.2 nM

COc1cccc2c1CCCC2CCC(=O)N1CCN(C2CCCCC2)CC1 (stereo unspecified)
Ki [1]: 0.11 nM | Ki [2]: 179 nM | Ki [3]: 7.4 nM | Ratio Ki [4]: 1630

Cc1ccccc1NC(=N)Nc1ccccc1C [DITOLYLGUANIDINE]
Ki [2]: 32 nM

CC(C)=CCN1CC[C@]2(C)c3cc(O)ccc3C[C@H]1[C@H]2C [(+)-PENTAZOCINE]
Ki [10]: 1860 nM

c1ccc(CCN2CCN(c3ccccn3)CC2)cc1
inhibition at 100 µM (SK-N-SH [8]): 38%

COc1cccc2c1CCCC2CCCN1CCNCC1 (stereo unspecified)
Ki [1]: 218 nM | Ki [2]: 590 nM | Ki [3]: 35.4 nM | Ratio Ki [4]: 2.7 | Ki [11]: > 877 nM

COc1cccc2c1CCCC2CCCN1CCC(O)(C2CCCCC2)CC1 (stereo unspecified)
Ki [1]: 5.56 nM | Ki [2]: 9.27 nM | Ki [3]: 10.4 nM | Ratio Ki [4]: 1.6 | EC50 (SK-N-SH [5]): 15900 nM

COc1cccc2c1CCCC2OCCN1CCC(C2CCCCC2)CC1 (stereo unspecified)
Ki [1]: 91 nM | Ki [2]: 161 nM | Ratio Ki [4]: 1.8

CC(=O)N1CCN(C2CCCCC2)CC1
Ki [1]: > 5000 nM | Ki [2]: > 5000 nM | Ki [3]: > 1000 nM

COc1cccc2c1CCCC2CCCN1CCN(C(=O)C2CCCCC2)CC1 (stereo unspecified)
Ki [1]: > 5000 nM | Ki [2]: 304 nM | Ki [3]: 550 nM | Ratio Ki [7]: > 16
